Results published in ChEMBL document CHEMBL4020824, “Discovery of Potent and Orally Bioavailable Dihydropyrazole GPR40 Agonists” (J Med Chem, 2018).
Activity calls are given as the source filed them. No cut-off for these calls is given here.

How the values were obtained:
[1] = target: T1, Peroxisome proliferator-activated receptor gamma (Homo sapiens, UniProt P37231); test: Agonist activity at PPARgamma (unknown origin)
T1 sequence (P37231 whole entry): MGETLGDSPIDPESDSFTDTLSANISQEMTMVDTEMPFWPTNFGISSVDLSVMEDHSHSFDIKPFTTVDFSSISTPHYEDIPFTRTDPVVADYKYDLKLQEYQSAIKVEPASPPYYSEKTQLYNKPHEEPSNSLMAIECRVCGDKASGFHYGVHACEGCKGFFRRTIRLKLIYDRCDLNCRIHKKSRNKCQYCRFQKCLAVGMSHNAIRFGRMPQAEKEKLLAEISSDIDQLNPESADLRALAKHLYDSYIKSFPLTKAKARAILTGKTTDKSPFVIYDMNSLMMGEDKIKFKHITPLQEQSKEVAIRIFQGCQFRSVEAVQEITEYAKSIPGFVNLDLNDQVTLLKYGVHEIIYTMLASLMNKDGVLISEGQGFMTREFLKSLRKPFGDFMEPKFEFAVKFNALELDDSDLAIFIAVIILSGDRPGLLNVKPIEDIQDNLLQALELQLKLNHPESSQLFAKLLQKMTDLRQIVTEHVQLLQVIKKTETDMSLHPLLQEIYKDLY

[2] = test system: Mus musculus; test: Antidiabetic activity in C57BL/6J mouse assessed as glucose lowering effect at 1 mg/kg, po administered 1 hr prior to glucose challenge measured after 120 mins by IPGTT; format: functional, organism-based
[3] = target: T2, Free fatty acid receptor 1 (Homo sapiens, UniProt O14842); test: Agonist activity at human GPR40 expressed in CHOA12 cells assessed as induction of Ca2+ mobilization by FLIPR assay; format: functional, cell-based
T2 sequence (O14842 whole entry): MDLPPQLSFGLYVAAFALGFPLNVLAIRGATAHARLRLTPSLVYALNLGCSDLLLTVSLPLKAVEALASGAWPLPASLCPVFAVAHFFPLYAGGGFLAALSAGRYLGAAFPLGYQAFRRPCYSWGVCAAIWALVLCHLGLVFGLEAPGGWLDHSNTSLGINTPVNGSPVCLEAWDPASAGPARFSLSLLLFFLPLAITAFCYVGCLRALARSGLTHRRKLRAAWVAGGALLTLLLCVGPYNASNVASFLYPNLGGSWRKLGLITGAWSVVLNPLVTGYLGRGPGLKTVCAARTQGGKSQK

[4] = test system: Liver; test: Drug level in human liver microsomes treated with 2-((4S,5S)-1-(4-((1-(2-Fluoro-5-methoxyphenyl)piperidin-4-yl)-oxy)phenyl)-4-methyl-3-(trifluoromethyl)-4,5-dihydro-1H-pyrazol-5-yl)acetic acid at 1 to 3 uM incubated for 20 mins in presence of NADPH measured after 90 mins by LC/MS/MS analysis; format: ADME, microsome
Outline: (§1)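 Human or rat liver microsomal incubations. The read-outs were % parent remaining, % D-ring dealkylation metabolites, % GSH adducts, and half-life (min). The metabolites followed were CYP450-mediated oxidative de-alkylation products (phenols) and GSH conjugates.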

[5] = test system: Liver; test: Drug level in rat liver microsomes treated with 2-((4S,5S)-1-(4-((1-(2-Fluoro-5-methoxyphenyl)piperidin-4-yl)-oxy)phenyl)-4-methyl-3-(trifluoromethyl)-4,5-dihydro-1H-pyrazol-5-yl)acetic acid at 1 to 3 uM incubated for 20 mins in presence of NADPH measured after 90 mins by LC/MS/MS analysis; format: ADME, microsome; outline: as §1
[6] = test system: Liver; test: Drug level in human liver microsomes treated with 2-((4S,5S)-1-(4-(((3R,4R)-1-(5-Ethoxy-2-fluorophenyl)-3-methylpiperidin-4-yl)oxy)phenyl)-4-methyl-3-(trifluoromethyl)-4,5-dihydro-1H-pyrazol-5-yl)acetic acid at 1 to 3 uM incubated for 20 mins in presence of NADPH measured after 90 mins by LC/MS/MS analysis; format: ADME, microsome; outline: as §1
[7] = test system: Liver; test: Drug level in rat liver microsomes treated with 2-((4S,5S)-1-(4-(((3R,4R)-1-(5-Ethoxy-2-fluorophenyl)-3-methylpiperidin-4-yl)oxy)phenyl)-4-methyl-3-(trifluoromethyl)-4,5-dihydro-1H-pyrazol-5-yl)acetic acid at 1 to 3 uM incubated for 20 mins in presence of NADPH measured after 90 mins by LC/MS/MS analysis; format: ADME, microsome; outline: as §1
[8] = Clearance in Sprague-Dawley rat at 1 mg/kg, iv administered as single dose measured up to 24 hrs post dose by LC-MS/MS analysis; format: ADME, organism-based; conditions: in vivo
[9] = Half life in rat liver microsomes at 1 to 3 uM incubated for 20 mins in presence NADPH measured up to 90 mins by LC/MS/MS analysis; format: ADME, microsome; conditions: liver microsomes
[10] = Clearance in cynomolgus monkey at 0.5 mg/kg, iv administered as single dose measured up to 24 hrs post dose by LC-MS/MS analysis; format: ADME, organism-based, Macaca fascicularis; conditions: in vivo
[11] = Half life in CD1 mouse at 1 mg/kg, iv administered as bolus dose or 1 mg/kg, po administered as single dose measured up to 24 hrs post dose by LC-MS/MS analysis; format: ADME, organism-based; conditions: in vivo
[12] = Stability in rat liver microsomes assessed as parent compound remaining at 1 to 3 uM incubated for 20 mins in presence NADPH measured up to 90 mins by LC/MS/MS analysis; format: ADME, microsome; conditions: liver microsomes, read-out: Stability; outline: as §1
[13] = Half life in Sprague-Dawley rat at 1 mg/kg, iv administered as single dose measured up to 24 hrs post dose by LC-MS/MS analysis; format: ADME, organism-based; conditions: in vivo
[14] = Volume of distribution at steady state in Sprague-Dawley rat at 1 mg/kg, iv administered as single dose measured up to 24 hrs post dose by LC-MS/MS analysis; format: ADME, organism-based; conditions: in vivo, read-out: Vdss
[15] = Clearance in CD1 mouse at 1 mg/kg, iv administered as bolus dose or 1 mg/kg, po administered as single dose measured up to 24 hrs post dose by LC-MS/MS analysis; format: ADME, organism-based; conditions: in vivo
[16] = Half life in cynomolgus monkey at 0.5 mg/kg, iv administered as single dose measured up to 24 hrs post dose by LC-MS/MS analysis; format: ADME, organism-based, Macaca fascicularis; conditions: in vivo
[17] = Stability in human liver microsomes assessed as parent compound remaining at 1 to 3 uM incubated for 20 mins in presence NADPH measured up to 90 mins by LC/MS/MS analysis; format: ADME, microsome; conditions: liver microsomes, read-out: Stability; outline: as §1
[18] = Tmax in Sprague-Dawley rat at 3 mg/kg, po administered as single dose measured up to 24 hrs post dose by LC-MS/MS analysis; format: ADME, organism-based; conditions: in vivo
[19] = Half life in human liver microsomes at 1 to 3 uM incubated for 20 mins in presence NADPH measured up to 90 mins by LC/MS/MS analysis; format: ADME, microsome; conditions: liver microsomes
[20] = Half life in Beagle dog at 0.5 mg/kg, iv administered as single dose measured up to 24 hrs post dose by LC-MS/MS analysis; format: ADME, organism-based, Canis lupus familiaris; conditions: in vivo
[21] = Oral bioavailability in Sprague-Dawley rat at 3 mg/kg administered via gavage as single dose measured up to 24 hrs post dose by LC-MS/MS analysis; format: ADME, organism-based; conditions: in vivo
[22] = Volume of distribution at steady state in CD1 mouse at 1 mg/kg, iv via bolus dose or 1 mg/kg, po administered as single dose measured up to 24 hrs post dose by LC-MS/MS analysis; format: ADME, organism-based; conditions: in vivo, read-out: Vdss
[23] = Cmax in Sprague-Dawley rat at 3 mg/kg, po administered as single dose measured up to 24 hrs post dose by LC-MS/MS analysis; format: ADME, organism-based; set-up: dose 3 mg/kg, route oral; conditions: in vivo
[24] = Volume of distribution at steady state in Beagle dog at 0.5 mg/kg, iv administered as single dose measured up to 24 hrs post dose by LC-MS/MS analysis; format: ADME, organism-based, Canis lupus familiaris; conditions: in vivo, read-out: Vdss
[25] = Volume of distribution at steady state in cynomolgus monkey at 0.5 mg/kg, iv administered as single dose measured up to 24 hrs post dose by LC-MS/MS analysis; format: ADME, organism-based, Macaca fascicularis; conditions: in vivo, read-out: Vdss
[26] = Clearance in Beagle dog at 0.5 mg/kg, iv administered as single dose measured up to 24 hrs post dose by LC-MS/MS analysis; format: ADME, organism-based, Canis lupus familiaris; conditions: in vivo
[27] = target: T2, Free fatty acid receptor 1; test: Agonist activity at human GPR40 expressed in CHOA12 cells assessed as induction of Ca2+ mobilization at 8.3 uM by FLIPR assay relative to compound 2; format: functional, cell-based

Work on `COc1ccc(F)c(-c2ccc(Cc3ccc(N4N=C(C(F)(F)F)[C@@H](C)[C@@H]4CC(=O)O)cc3)c(C)c2)c1` yielded an EC50 [1] of 2600 nM.
In the case of `COc1ccc(F)c(-c2ccc(Cc3ccc(N4C[C@H](C(F)(F)F)C[C@@H]4CC(=O)O)cc3)c(C)c2)c1`, the Activity [2] is reported as “Active”.
`COc1ccc(F)c(N2CC[C@@H](Oc3ccc(N4N=C(C(F)(F)F)[C@@H](C)[C@@H]4CC(=O)O)cc3)[C@H](F)C2)c1` gave an EC50 [3] of 70 nM.
Compound `CCOc1cc(N2CC[C@@H](Oc3ccc(N4N=C(C(F)(F)F)[C@@H](C)[C@@H]4CC(=O)O)cc3)[C@H](C)C2)c(Cl)cn1` has an EC50 [3] of 190 to 250 nM.
In the case of `C[C@@H]1C(C(F)(F)F)=NN(c2ccc(OC3CCN(c4cc(O)ccc4F)CC3)cc2)[C@H]1CC(=O)O`, the Drug uptake [4] is reported as “Metabolite_Detected” and the Drug uptake [5] is reported as “Metabolite_Detected”.
Work on `COc1cc(N2CCC(Oc3ccc(N4N=C(C(F)(F)F)[C@@H](C)[C@@H]4CC(=O)O)cc3)CC2)c(F)cn1` yielded an EC50 [3] of 150 to 180 nM.
Compound `CCc1ccc(F)c(N2CCC(Oc3ccc(N4N=C(C(F)(F)F)[C@@H](C)[C@@H]4CC(=O)O)cc3)CC2)c1` has an EC50 [3] of 450 to 720 nM.
In the case of `C[C@@H]1CN(c2cc(O)ccc2F)CC[C@H]1Oc1ccc(N2N=C(C(F)(F)F)[C@@H](C)[C@@H]2CC(=O)O)cc1`, the Drug uptake [6] is reported as “Metabolite_Detected” and the Drug uptake [7] is reported as “Metabolite_Detected”.
Work on `C[C@@H]1C(C(F)(F)F)=NN(c2ccc(OC3CCN(c4ccc(F)cc4)CC3)cc2)[C@H]1CC(=O)O` yielded an EC50 [3] of 2550 to 2730 nM.
`CCOc1ccc(F)c(N2CC[C@@H](Oc3ccc(N4N=C(C(F)(F)F)[C@@H](C)[C@@H]4CC(=O)O)cc3)[C@H](F)C2)c1` gave a clearance [8] of 5 mL/min/kg, a half-life [9] of 0.617 h and a clearance [10] of 4 mL/min/kg. The half-life [11] was 3.3 h, the remaining at 20 min, up to 3 µM [12] was 79% and the half-life [13] was 3.4 h. For the same compound, the Vd [14] was 0.8 L/kg, the clearance [15] was 1.6 mL/min/kg and the half-life [16] was 9.4 h. For the same compound, the remaining at 20 min, up to 3 µM [17] was 93%, the Tmax [18] was 1.7 h and the half-life [19] was 1.58 h. The half-life [20] was 7.3 h, the EC50 [3] was 150 nM and the bioavailability [21] was 89%. The Vd [22] was 0.7 L/kg, the Cmax [23] was 3.2 µM and the Vd [24] was 0.6 L/kg. It also gave a Vd [25] of 2.2 L/kg and a clearance [26] of 2.6 mL/min/kg.
`COc1cc(N2CC[C@@H](Oc3ccc(N4N=C(C(F)(F)F)[C@@H](C)[C@@H]4CC(=O)O)cc3)[C@H](F)C2)c(Cl)cn1` showed an EC50 [3] of 180 nM.
With `COc1ccc(F)c(N2CCC(Oc3ccc(N4C[C@H](C(F)(F)F)C[C@@H]4CC(=O)O)cc3)C2)c1` (some centres undefined) the EC50 [3] was 2830 to 5360 nM and the Activity [27] was “Active”.
